Test results as given in article PMC4608253 (Journal of chromatography. B, Analytical technologies in …, 2015).
Like-named read-outs stand apart in the source and are kept apart here.

What was measured:
in vivo = assay type: in vivo, A/J mice; conditions: for concentration in the PK study: oral XCHT 500 mg/kg
[1] = assay type: physicochemical, mice; conditions: for Accuracy (RE, %) 25°C for 6 h / Accuracy (RE, %) Frozen for 30 days: stability in mice plasma/blood QC sample; for Accuracy (RE, %) Frozen for 30 days: −80°C; for Accuracy (RE, %) 4°C for 24 h: stability, extracted QC sample in auto-sampler
Summary of the method: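 Blank mouse blood spiked with analytes and vitamin C, then extracted with methanol containing daidzein internal standard (0.5 μM) by 1 min vortex. Spun at 20,000 × g for 15 min and dried under air. Three replicates per QC level were held unextracted at 25°C for 6 h, at −80°C for 30 days, or extracted in the 4°C autosampler for 24 h. Analysed by UPLC-MS/MS (C18, formic acid/acetonitrile, positive MRM); accuracy as RE.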

[2] = male, A/J, mouse, whole blood, po, 500 mg/kg
[3] = male A/J mouse, oral XCHT extract 500 mg/kg, blood, mean±SD, n=6

SMILES | Accuracy (RE, %) 25°C for 6 h ([1]; spiked concentration 3.9) [%] | Accuracy (RE, %) 25°C for 6 h ([1]; spiked concentration 62.5) [%] | Accuracy (RE, %) 25°C for 6 h ([1]; spiked concentration 500) [%] | Accuracy (RE, %) Frozen for 30 days ([1]; spiked concentration 3.9) [%] | Accuracy (RE, %) Frozen for 30 days ([1]; spiked concentration 62.5) [%] | Accuracy (RE, %) Frozen for 30 days ([1]; spiked concentration 500) [%] | Accuracy (RE, %) 4°C for 24 h ([1]; spiked concentration 3.9) [%] | Accuracy (RE, %) 4°C for 24 h ([1]; spiked concentration 62.5) [%] | Accuracy (RE, %) 4°C for 24 h ([1]; spiked concentration 500) [%] | other results
COc1c(O)cc(O)c2c(=O)cc(-c3ccccc3)oc12 [Wogonin, wogonin] | 11.4 | 9.5 | 3.1 | 8.4 | 15 | 10.3 | 9.2 | 14.8 | 13.5 | Tmax (in vivo; male, A/J, mouse, whole blood, po, 0.5 g/kg): 10.2 ± 5.4 min; AUC(0-inf) (in vivo; [2]): 0.116 ± 0.0822 µM·h; AUC(0-t) (in vivo; [2]): 0.11 ± 0.0878 µM·h; Cmax (in vivo; [2]): 18.8 ± 6.27 nM; Tmax (in vivo; [2]): 10 min; half-life (in vivo; [2]): 370 ± 291 min
COc1ccc(-c2coc3cc(O)ccc3c2=O)cc1 [Formononetin, formononetin] | 8.0 | 11.8 | −10.9 | 13.5 | 13 | 4.9 | −8.9 | 13.6 | 5 | 
CC(C)=CCC[C@](C)(O[C@@H]1O[C@H](CO)[C@@H](O)[C@H](O)[C@H]1O)[C@H]1CC[C@]2(C)[C@@H]1[C@H](O)C[C@@H]1[C@@]3(C)CC[C@H](O)C(C)(C)[C@@H]3[C@@H](O[C@@H]3O[C@H](CO)[C@@H](O)[C@H](O)[C@H]3O)C[C@]12C [Rg1, ginsenoside Rg1] |  | 7.4 | 8.5 |  | 9.2 | 12.5 |  | 10.1 | 12.12 | concentration in the PK study (in vivo; A/J mice, blood, time 15 min): 0.80±0.50; concentration in the PK study (in vivo; A/J mice, blood, time 480 min): 1.16±0.29; Accuracy (RE, %) 25°C for 6 h ([1]; spiked concentration 0.488): 14.8%; Accuracy (RE, %) Frozen for 30 days ([1]; spiked concentration 0.488): 7.2%; Accuracy (RE, %) 4°C for 24 h ([1]; spiked concentration 0.488): 4.7%
COc1c(O[C@@H]2O[C@H](C(=O)O)[C@@H](O)[C@H](O)[C@H]2O)cc(O)c2c(=O)cc(-c3ccccc3)oc12 [Wogonoside, wogonoside] |  | 8.5 | 1.4 |  | 10.1 | 11.2 |  | 15.1 | 12.6 | AUC0-∞ (in vivo; [3]): 1.55574 ± 0.12091 µM·h; AUC(0-t) (in vivo; [3]): 1.44654 ± 0.33091 µM·h; Cmax (in vivo; [3]): 174 ± 42.1 nM; t1/2 (in vivo; [3]): 286 ± 74.4 min; Tmax (in vivo; male A/J mouse, oral XCHT extract 500 mg/kg, blood, median (min~max), n=6): 1.625 (0.083~3) h; Tmax (in vivo; mean±SD, A/J mice, oral XCHT 0.5 g/kg): 94.8 ± 97.8 min; detected in the blood (in vivo; mice, oral XCHT extract 0.5 g/kg): detected; Accuracy (RE, %) 25°C for 6 h ([1]; spiked concentration 0.488): 14.1%; Accuracy (RE, %) Frozen for 30 days ([1]; spiked concentration 0.488): −10.9%; Accuracy (RE, %) 4°C for 24 h ([1]; spiked concentration 0.488): 2.3%
CCCCC[C@H](O)CC(=O)CCc1ccc(O)c(OC)c1 [(6)-Gingerol, 6-gingernol] | 2.8 | −2.3 | −1.0 | 4.4 | −12.1 | 1.2 | 2.6 | −8.4 | 2 | 
O=c1c(O)c(-c2ccc(O)c(O)c2)oc2cc(O)cc(O)c12 [quercetin, quecertin] | −4.8 | −12.9 | 10.1 | −2.6 | 4.8 | 14.7 | −1.3 | 5.12 | 14.72 | 
COc1cc(CCC(C)=O)ccc1O [zingerone] | 7.5 | −8.6 | −14.6 | −5.9 | −0.9 | 12.7 | 4.6 | −1 | 11.4 | 
